# Source: article PMC3578163 (Chemical research in toxicology, 2013)
# Where two headings read alike, the source gives them in different places.
# How the values were obtained:
# hpol η^1–437 = biological target: T1, hpol η^1–437 (Homo sapiens, UniProt Q9Y253); experiment: polymerase-catalyzed primer extension; assay type: biochemical; settings: read-out: IC50 for inhibition of DNA polymerase activity; all four dNTPs 0.25 mM, MgCl2 5 mM; 20 nM enzyme, 200 nM DNA, 37 °C
# T1 sequence (Q9Y253 1-437): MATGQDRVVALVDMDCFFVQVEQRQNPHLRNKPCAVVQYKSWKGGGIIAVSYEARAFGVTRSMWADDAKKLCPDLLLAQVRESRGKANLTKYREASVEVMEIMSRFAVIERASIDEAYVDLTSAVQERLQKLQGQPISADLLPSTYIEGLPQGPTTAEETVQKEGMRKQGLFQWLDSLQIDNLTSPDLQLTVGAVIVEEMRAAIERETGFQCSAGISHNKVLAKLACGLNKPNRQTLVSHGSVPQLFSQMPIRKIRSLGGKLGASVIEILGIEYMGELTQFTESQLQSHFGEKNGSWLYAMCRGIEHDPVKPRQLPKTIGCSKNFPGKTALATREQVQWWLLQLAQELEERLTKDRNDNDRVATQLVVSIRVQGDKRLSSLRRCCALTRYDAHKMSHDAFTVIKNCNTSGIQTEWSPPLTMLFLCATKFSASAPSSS
# hpol ι^1–446 = biological target: T2, hpol ι^1–446 (Homo sapiens, UniProt Q9UNA4); experiment: polymerase-catalyzed primer extension; assay type: biochemical; settings: read-out: IC50 for inhibition of DNA polymerase activity; all four dNTPs 0.25 mM, MgCl2 5 mM; 20 nM enzyme, 200 nM DNA, 37 °C
# T2 sequence (Q9UNA4 1-446): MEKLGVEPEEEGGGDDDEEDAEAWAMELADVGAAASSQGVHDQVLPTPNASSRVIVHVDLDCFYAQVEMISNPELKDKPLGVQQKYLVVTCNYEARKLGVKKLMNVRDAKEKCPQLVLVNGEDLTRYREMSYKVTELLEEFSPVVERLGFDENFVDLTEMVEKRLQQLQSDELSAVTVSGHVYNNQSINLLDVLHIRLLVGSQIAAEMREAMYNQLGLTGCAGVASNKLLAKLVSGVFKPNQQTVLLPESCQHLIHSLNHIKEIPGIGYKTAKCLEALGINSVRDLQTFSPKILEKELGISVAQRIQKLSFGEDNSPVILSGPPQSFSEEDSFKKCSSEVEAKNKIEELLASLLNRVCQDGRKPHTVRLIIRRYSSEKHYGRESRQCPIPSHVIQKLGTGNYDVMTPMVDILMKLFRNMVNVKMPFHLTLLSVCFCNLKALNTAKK
# hpol ι^26–446 [1] = biological target: T3, hpol ι^26–446 (Homo sapiens, UniProt Q9UNA4); experiment: polymerase-catalyzed primer extension; assay type: biochemical; settings: read-out: IC50 for inhibition of DNA polymerase activity; all four dNTPs 0.25 mM, MgCl2 5 mM; 20 nM enzyme, 200 nM DNA, 37 °C
# T3 sequence (Q9UNA4 26-446): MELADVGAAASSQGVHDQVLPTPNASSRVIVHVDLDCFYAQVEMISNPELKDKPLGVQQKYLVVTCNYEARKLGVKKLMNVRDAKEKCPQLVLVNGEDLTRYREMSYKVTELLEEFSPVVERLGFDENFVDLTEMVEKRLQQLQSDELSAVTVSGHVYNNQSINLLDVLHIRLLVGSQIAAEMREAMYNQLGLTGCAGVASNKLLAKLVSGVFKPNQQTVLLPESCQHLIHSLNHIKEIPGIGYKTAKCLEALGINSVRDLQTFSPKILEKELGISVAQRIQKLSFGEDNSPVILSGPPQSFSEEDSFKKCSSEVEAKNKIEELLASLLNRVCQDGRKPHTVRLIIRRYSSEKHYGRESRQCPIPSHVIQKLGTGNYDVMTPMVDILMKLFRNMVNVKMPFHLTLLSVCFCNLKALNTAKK
# hpol ι^26–446 [2] = biological target: T3, hpol ι^26–446; assay type: binding; settings: for Kd: read-out: Kd,DNA (polymerase binding to primer-template DNA)
# How it was run: (§1)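 Recombinant human polymerase (His/GST-tagged, expressed in E. coli BL21(DE3), tags cleaved) titrated into 2 nM FAM-labelled 13/18-mer primer-template at 25 °C. Buffer: 50 mM HEPES pH 7.5, 10 mM KOAc, 10 mM MgCl₂, 0.1 mM ZnCl₂, 0.1 mM EDTA, 10% DMSO, 0.1 mg/mL BSA. MK886 at 0–250 μM, with DMSO as control. Polarization read at ex 485/em 525 nm. Kd fitted with total DNA held constant.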
# hpol κ^19–526 = biological target: T4, hpol κ^19–526 (Homo sapiens, UniProt Q9UBT6); assay type: binding; settings: for Kd: read-out: Kd,DNA (polymerase binding to primer-template DNA)
# T4 sequence (Q9UBT6 19-526): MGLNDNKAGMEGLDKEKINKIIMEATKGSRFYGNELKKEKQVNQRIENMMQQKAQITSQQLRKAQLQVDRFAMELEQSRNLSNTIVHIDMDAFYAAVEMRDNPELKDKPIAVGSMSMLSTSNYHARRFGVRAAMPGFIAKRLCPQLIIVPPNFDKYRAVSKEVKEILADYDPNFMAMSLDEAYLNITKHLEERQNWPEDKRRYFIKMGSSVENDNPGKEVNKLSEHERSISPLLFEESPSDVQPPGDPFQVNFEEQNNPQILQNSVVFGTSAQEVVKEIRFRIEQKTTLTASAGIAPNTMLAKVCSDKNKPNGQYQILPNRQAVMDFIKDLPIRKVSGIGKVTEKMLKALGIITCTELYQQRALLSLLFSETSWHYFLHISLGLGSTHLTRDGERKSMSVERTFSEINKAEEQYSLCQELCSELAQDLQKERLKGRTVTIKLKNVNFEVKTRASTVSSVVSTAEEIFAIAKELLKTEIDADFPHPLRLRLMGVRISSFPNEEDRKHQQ
# How it was run: as §1
# hpol ι^26–446 [3] = biological target: T3, hpol ι^26–446; assay type: biochemical; settings: for kcat: dTTP
# How it was run: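 Tripartite substrate built by annealing an unlabelled 19-mer primer, a TAMRA-labelled 10-mer reporter and a BHQ2-labelled 29-mer template (1.4:1:1.5); 50 nM substrate used. Enzyme at 5 nM in 50 mM Tris-HCl pH 8.0, 0.01% Tween-20, 2 mM DTT, 40 mM KCl, 0.25 mM MnCl₂, 25 °C. Inhibitor or DMSO present; dTTP 1–200 μM. Fluorescence (ex 525/em 598 nm) read continuously up to 60 min. Linear-phase velocities fitted to a hyperbola.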
# COX1 = settings: read-out: IC50 value for COX1 inhibition; in vitro activity assays; cited from earlier work
# [4] = test system: DNA synthesis in cell culture; settings: cited from earlier work
smiles,measurement,setting,value
"CC(C)c1ccc2c(c1)c(SC(C)(C)C)c(CC(C)(C)C(=O)O)n2Cc1ccc(Cl)cc1 [MK886, 3-[1-(4-chlorobenzyl)-3-t-butyl-thio-5-isoproylindol-2-yl]-2,2-dimethylpropanoic acid]",IC50,hpol η^1–437,45800 ± 8400 nM
same,IC50,hpol ι^1–446,15100 ± 2100 nM
same,IC50,hpol ι^26–446 [1],8200 ± 600 nM
same,change in the affinity for DNA relative to the DMSO control,hpol ι^26–446 [2]; 10 μM MK886,no observed change
same,"fold increase in the Kd,DNA",hpol ι^26–446 [2]; MK886 at or above 100 μM,> 2 fold
same,Kd,hpol ι^26–446 [2]; 100 μM MK886,18.8 ± 2.7 nM
same,Kd,hpol ι^26–446 [2]; 150 μM MK886,16.4 ± 2.1 nM
same,Kd,hpol ι^26–446 [2]; 250 μM MK886,38.8 ± 17.1 nM
same,change in binding affinity for hpol κ relative to that observed for hpol ι^26–446,hpol κ^19–526; hpol κ vs hpol ι^26–446,~ 2 fold
same,Kd,hpol κ^19–526; 25 μM MK886,26 ± 9.1 nM
same,Kd,hpol κ^19–526; 50 μM MK886,24.1 ± 9.4 nM
same,Kd,hpol κ^19–526; 100 μM MK886,31.3 ± 12.1 nM
same,Kd,hpol κ^19–526; 150 μM MK886,70.4 ± 15.7 nM
same,Kd,hpol κ^19–526; 250 μM MK886,67.9 ± 17.1 nM
same,kcat,"hpol ι^26–446 [3]; 20 μM MK886, fluorescence-based assay",0.0733 ± 0.0017 s⁻¹
same,"Fold decrease in kcat/KM,dNTP",hpol ι^26–446 [3]; 20 μM MK886 vs no inhibitor,1.6
same,kcat,"hpol ι^26–446 [3]; 40 μM MK886, fluorescence-based assay",0.0717 ± 0.0017 s⁻¹
same,"Fold decrease in kcat/KM,dNTP",hpol ι^26–446 [3]; 40 μM MK886 vs no inhibitor,2.1
same,kcat,"hpol ι^26–446 [3]; 60 μM MK886, fluorescence-based assay",0.0683 ± 0.0033 s⁻¹
same,"Fold decrease in kcat/KM,dNTP",hpol ι^26–446 [3]; 60 μM MK886 vs no inhibitor,2.4
same,mechanism of inhibition of DNA polymerase activity,"hpol ι^26–446 [3]; fluorescence-based assay, diminished kcat and increased KM,dNTP",mixed-type inhibition
same,IC50,COX1,8000 nM
same,concentration at which DNA synthesis/replication is inhibited,[4],≥ 1 µM
